Results reported in ChEMBL document CHEMBL2040807, “Facile synthesis, cytotoxic and antimicrobial activity studies of a new group of 6-aryl-3-[4-(methylsulfonyl)benzyl]-7H-[1,2,4]triazolo[3,4-b][1,3,4]thiadiazines” (Eur J Med Chem, 2012).
Values after ≈ are worked out from the molar mass of the structure shown. Active and inactive are the calls of the source. No cut-off for these calls is given here.

How the values were obtained:
RAW264.7 [1] = experiment: Cytotoxicity against mouse RAW264.7 cells assessed as cell death at 50 uM after 48 hrs by MTT assay; assay type: functional; details: pooled result: one value given for 2 cell lines, strains, targets or settings
Summary of the method: (§1)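 Both cell lines were seeded at 1×10⁴ cells per well, with viability checked first by trypan blue exclusion. Compounds were tested in triplicate for 48 h at 37 °C in 5% CO₂. Medium was then replaced with serum-free DMEM, MTT was added, and plates were held 3 h at 37 °C. Formazan was dissolved in DMSO for 15 min and read at 570 nm. % cell death = (A_DMSO − A_sample)/A_DMSO × 100.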

RAW264.7 [2] = experiment: Cytotoxicity against mouse RAW264.7 cells assessed as cell death at 12.5 uM after 48 hrs by MTT assay; assay type: functional; details: pooled result: one value given for 2 cell lines, strains, targets or settings; summary of the method: as §1
HT-29 [3] = experiment: Cytotoxicity against human HT-29 cells after 48 hrs by MTT assay; assay type: functional, cell-based; details: HT-29, 48 h
Summary of the method: (§2)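 Cells seeded at 1 x 10^4 per well (viability by Trypan blue exclusion) and treated in triplicate at 100, 50, 25 and […], 48 h at 37 °C, 5% CO2. Medium was then replaced with serum-free DMEM plus MTT for 3 h. Formazan was dissolved in DMSO for 15 min at 37 °C and read at 570 nm. % cell death was taken relative to vehicle (DMSO) control, and IC50 derived from it.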

RAW264.7 [4] = experiment: Cytotoxicity against mouse RAW264.7 cells after 48 hrs by MTT assay; assay type: functional, cell-based; details: RAW264.7, 48 h; summary of the method: as §2
Staphylococcus aureus = experiment: Antibacterial activity against Staphylococcus aureus after 16 hrs by broth dilution method; assay type: functional
Summary of the method: (§3)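 Compound stocks at 1 mg/mL in DMF, serially twofold diluted in trypticase soya broth tubes. Organisms were grown 6 h at 37 °C in trypticase soya broth, adjusted to McFarland […] (10^8 cfu/mL) in PBS, then diluted 10^3-fold in broth to 10^5 cfu/mL; 1 mL of this inoculum was added per tube. Tubes were incubated 16 h at 37 °C, with inoculum and broth controls. MIC was read as the lowest concentration with no visible growth.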

Candida albicans = experiment: Antifungal activity against Candida albicans after 16 hrs by broth dilution method; assay type: functional; summary of the method: as §3
Pseudomonas aeruginosa = experiment: Antibacterial activity against Pseudomonas aeruginosa after 16 hrs by broth dilution method; assay type: functional; summary of the method: as §3
RAW264.7 [5] = experiment: Cytotoxicity against mouse RAW264.7 cells assessed as cell death at 25 uM after 48 hrs by MTT assay; assay type: functional; details: pooled result: one value given for 2 cell lines, strains, targets or settings; summary of the method: as §1
Bacillus cereus = experiment: Antibacterial activity against Bacillus cereus after 16 hrs by broth dilution method; assay type: functional; summary of the method: as §3
RAW264.7 [6] = experiment: Cytotoxicity against mouse RAW264.7 cells assessed as cell death at 100 uM after 48 hrs by MTT assay; assay type: functional; details: pooled result: one value given for 2 cell lines, strains, targets or settings; summary of the method: as §1
Escherichia coli = experiment: Antibacterial activity against Escherichia coli after 16 hrs by broth dilution method; assay type: functional; summary of the method: as §3
HT-29 [7] = experiment: Cytotoxicity against human HT-29 cells assessed as cell death at 12.5 uM after 48 hrs by MTT assay; assay type: functional; details: pooled result: one value given for 2 cell lines, strains, targets or settings; summary of the method: as §1
HT-29 [8] = experiment: Cytotoxicity against human HT-29 cells assessed as cell death at 25 uM after 48 hrs by MTT assay; assay type: functional; details: pooled result: one value given for 2 cell lines, strains, targets or settings; summary of the method: as §1
HT-29 [9] = experiment: Cytotoxicity against human HT-29 cells assessed as cell death at 2.5 uM after 48 hrs by MTT assay; assay type: functional
RAW264.7 [10] = experiment: Cytotoxicity against mouse RAW264.7 cells assessed as cell death at 2.5 uM after 48 hrs by MTT assay; assay type: functional

Structure (SMILES)	Activity (RAW264.7 [1]) [%]	Activity (RAW264.7 [2])	IC50 (HT-29 [3]) [µM]	IC50 (RAW264.7 [4]) [µM]	MIC (Staphylococcus aureus) [µg/mL]	MIC (Candida albicans) [µg/mL]	MIC (Pseudomonas aeruginosa) [µg/mL]	Activity (RAW264.7 [5])	MIC (Bacillus cereus) [µg/mL]	Activity (RAW264.7 [6]) [%]	MIC (Escherichia coli) [µg/mL]	Activity (HT-29 [7])	Activity (HT-29 [8])	Activity (HT-29 [9]) [%]	Activity (RAW264.7 [10]) [%]
CS(=O)(=O)c1ccc(Cc2nnc3n2N=C(c2ccccc2)CS3)cc1	46.73	41.97%	25	25	6.25 (≈ 16.3 µM)	25 (≈ 65 µM)	6.25 (≈ 16.3 µM)	50.95%	6.25 (≈ 16.3 µM)	55.51	6.25 (≈ 16.3 µM)	–	–	–	–
OC(Cn1cncn1)(Cn1cncn1)c1ccc(F)cc1F [FLUCONAZOLE]	–	–	–	–	–	0.8 (≈ 2.61 µM)	–	–	–	–	–	–	–	–	–
CS(=O)(=O)c1ccc(Cc2nnc3n2N=C(c2ccc(Cl)cc2Cl)CS3)cc1	27.33	27.99%	> 100	> 100	12.5 (≈ 27.6 µM)	6.25 (≈ 13.8 µM)	6.25 (≈ 13.8 µM)	24.19%	6.25 (≈ 13.8 µM)	30.99	3.12 (≈ 6.89 µM)	–	–	–	–
CS(=O)(=O)c1ccc(Cc2nnc3n2N=C(c2cc4ccccc4c(=O)o2)CS3)cc1	14.86	22.43%	> 100	> 100	6.25 (≈ 13.8 µM)	3.12 (≈ 6.91 µM)	6.25 (≈ 13.8 µM)	25.58%	6.25 (≈ 13.8 µM)	10.63	6.25 (≈ 13.8 µM)	–	–	–	–
CS(=O)(=O)c1ccc(Cc2nnc3n2N=C(c2ccc(O)c(C(N)=O)c2)CS3)cc1	33.06	24.81%	> 100	> 100	12.5 (≈ 28.2 µM)	3.12 (≈ 7.05 µM)	6.25 (≈ 14.1 µM)	24.66%	3.12 (≈ 7.05 µM)	37.08	6.25 (≈ 14.1 µM)	–	–	–	–
Cc1ccc(C2=Nn3c(Cc4ccc(S(C)(=O)=O)cc4)nnc3SC2)cc1	37.91	inactive	> 100	> 100	12.5 (≈ 31.4 µM)	1.56 (≈ 3.92 µM)	12.5 (≈ 31.4 µM)	1.26%	12.5 (≈ 31.4 µM)	38.53	12.5 (≈ 31.4 µM)	inactive	–	–	–
CS(=O)(=O)c1ccc(Cc2nnc3n2N=C(c2cc(Cl)sc2Cl)CS3)cc1	25.54	inactive	> 100	> 100	6.25 (≈ 13.6 µM)	3.12 (≈ 6.8 µM)	6.25 (≈ 13.6 µM)	inactive	6.25 (≈ 13.6 µM)	47.27	6.25 (≈ 13.6 µM)	inactive	inactive	–	–
CS(=O)(=O)c1ccc(Cc2nnc3n2N=C(c2ccc(-c4ccccc4)cc2)CS3)cc1	67.93	58.2%	12.5	12.5	6.25 (≈ 13.6 µM)	6.25 (≈ 13.6 µM)	6.25 (≈ 13.6 µM)	60.19%	6.25 (≈ 13.6 µM)	74.77	6.25 (≈ 13.6 µM)	–	–	–	–
CS(=O)(=O)c1ccc(Cc2nnc3n2N=C(c2cc(Cl)cc4c2-c2ccc(Cl)cc2C4)CS3)cc1	43.12	41.05%	100	100	12.5 (≈ 23.1 µM)	6.25 (≈ 11.5 µM)	3.12 (≈ 5.77 µM)	44.8%	6.25 (≈ 11.5 µM)	50.33	6.25 (≈ 11.5 µM)	–	–	–	–
CC1(C)S[C@@H]2[C@H](NC(=O)Cc3ccccc3)C(=O)N2[C@H]1C(=O)O [PENICILLIN G]	–	–	–	–	0.12 (≈ 0.359 µM)	–	0.12 (≈ 0.359 µM)	–	0.12 (≈ 0.359 µM)	–	0.12 (≈ 0.359 µM)	–	–	–	–
COc1cccc2c1C(=O)c1c(O)c3c(c(O)c1C2=O)C[C@@](O)(C(=O)CO)C[C@@H]3O[C@H]1C[C@H](N)[C@H](O)[C@H](C)O1 [DOXORUBICIN]	–	–	–	–	–	–	–	–	–	–	–	–	–	78.2	78.2
CS(=O)(=O)c1ccc(Cc2nnc3n2N=C(c2cc(Cl)sc2S(N)(=O)=O)CS3)cc1	27.46	22.8%	> 100	> 100	12.5 (≈ 24.8 µM)	6.25 (≈ 12.4 µM)	6.25 (≈ 12.4 µM)	18.66%	12.5 (≈ 24.8 µM)	35.22	6.25 (≈ 12.4 µM)	–	–	–	–
